Assay results reported in ChEMBL document CHEMBL1157211, “Carbamoyl tetrazoles as inhibitors of endocannabinoid inactivation: a critical revisitation” (Eur J Med Chem, 2008).

Experiments:
[1] = target: T1, Fatty-acid amide hydrolase 1 (Rattus norvegicus, UniProt P97612); assay: Inhibition of FAAH mediated [14C]anandamide hydrolysis in rat brain after 30 mins; assay type: tissue-based
T1 sequence (P97612 whole entry): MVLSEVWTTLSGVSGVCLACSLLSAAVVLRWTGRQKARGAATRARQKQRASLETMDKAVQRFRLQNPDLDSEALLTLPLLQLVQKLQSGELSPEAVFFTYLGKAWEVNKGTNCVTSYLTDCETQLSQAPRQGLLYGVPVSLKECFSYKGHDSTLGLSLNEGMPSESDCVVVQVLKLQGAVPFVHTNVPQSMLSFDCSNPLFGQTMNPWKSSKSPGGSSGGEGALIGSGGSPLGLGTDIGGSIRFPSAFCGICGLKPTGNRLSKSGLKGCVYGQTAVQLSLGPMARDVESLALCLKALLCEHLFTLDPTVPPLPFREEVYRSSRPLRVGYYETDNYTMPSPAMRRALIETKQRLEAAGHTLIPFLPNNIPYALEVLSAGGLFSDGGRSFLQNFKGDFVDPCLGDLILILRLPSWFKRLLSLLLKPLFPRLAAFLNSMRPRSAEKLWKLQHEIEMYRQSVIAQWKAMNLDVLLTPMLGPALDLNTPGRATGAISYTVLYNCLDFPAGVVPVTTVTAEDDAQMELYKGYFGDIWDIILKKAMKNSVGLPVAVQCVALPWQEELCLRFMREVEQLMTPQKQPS
In short: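 Rat brain membranes incubated with test compounds and [14C]anandamide in 50 mM Tris-HCl, pH 9, for 30 min at 37 °C. After extraction with 2 volumes CHCl3/MeOH 2:1, [14C]ethanolamine in the aqueous phase was scintillation-counted. IC50 was taken as the concentration giving 50% inhibition of hydrolysis.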

[2] = target: T2, Diacylglycerol lipase-alpha (Homo sapiens, UniProt Q9Y4D2); assay: Inhibition of human recombinant DAGLalpha mediated sn-1-[14C]oleoyl-2-arachidonoyl-glycerol hydrolysis to 2-AG overexpressed in COS cells after 20 mins; assay type: cell-based
T2 sequence (Q9Y4D2 whole entry): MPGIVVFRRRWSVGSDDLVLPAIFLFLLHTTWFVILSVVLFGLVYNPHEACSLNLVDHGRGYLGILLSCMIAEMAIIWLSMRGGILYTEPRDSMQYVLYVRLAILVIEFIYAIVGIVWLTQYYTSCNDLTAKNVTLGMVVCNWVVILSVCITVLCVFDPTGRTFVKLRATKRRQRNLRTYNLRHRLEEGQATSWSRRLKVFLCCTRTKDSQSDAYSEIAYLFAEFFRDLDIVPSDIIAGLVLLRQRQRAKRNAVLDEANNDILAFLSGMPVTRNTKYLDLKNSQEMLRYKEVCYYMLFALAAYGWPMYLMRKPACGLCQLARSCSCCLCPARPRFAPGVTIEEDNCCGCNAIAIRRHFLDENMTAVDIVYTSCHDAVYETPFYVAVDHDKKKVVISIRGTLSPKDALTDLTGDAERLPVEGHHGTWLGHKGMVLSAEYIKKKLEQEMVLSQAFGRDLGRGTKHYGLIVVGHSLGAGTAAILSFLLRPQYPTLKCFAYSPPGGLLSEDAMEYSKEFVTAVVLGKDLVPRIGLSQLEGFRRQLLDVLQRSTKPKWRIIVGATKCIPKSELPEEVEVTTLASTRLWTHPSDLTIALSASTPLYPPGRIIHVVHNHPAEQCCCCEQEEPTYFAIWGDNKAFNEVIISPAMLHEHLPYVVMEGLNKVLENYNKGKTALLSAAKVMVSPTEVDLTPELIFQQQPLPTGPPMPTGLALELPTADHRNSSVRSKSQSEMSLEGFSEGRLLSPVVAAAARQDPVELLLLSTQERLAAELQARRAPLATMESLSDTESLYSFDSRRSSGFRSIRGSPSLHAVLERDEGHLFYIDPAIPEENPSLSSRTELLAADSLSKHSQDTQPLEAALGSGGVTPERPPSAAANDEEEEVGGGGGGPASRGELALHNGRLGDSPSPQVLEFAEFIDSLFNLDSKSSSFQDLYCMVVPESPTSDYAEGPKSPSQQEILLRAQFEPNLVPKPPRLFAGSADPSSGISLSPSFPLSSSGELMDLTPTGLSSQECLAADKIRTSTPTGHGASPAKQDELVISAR
In short: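 COS cells overexpressing DAGLα were harvested in Tris-HCl pH 7, Dounce-homogenized and spun at 800 g then 10 000 g at 4 °C. The 10 000 g membrane fraction was incubated with sn-1-[14C]oleoyl-2-arachidonoyl-glycerol in 50 mM Tris-HCl with 1 mM CaCl2, pH 7.0, for 20 min at 37 °C. Lipids were extracted with CHCl3/MeOH 2:1 and separated by silica TLC (CHCl3/MeOH/NH4OH 85/15/1). [14C]Oleic acid bands were β-counted.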

[3] = Inhibition of MAGL mediated [14C]2-arachidonoyl glycerol hydrolysis in african green monkey COS cells; assay type: cell-based; conditions: Chlorocebus aethiops
In short: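 The 10,000 g cytosolic fraction of COS cells overexpressing DAGLα was used as the MAGL source. It was incubated with radiolabelled synthetic 2-arachidonoylglycerol (1.0 mCi/mmol) in 50 mM Tris-HCl, pH 7.0, at 37 °C for 20 min. Lipids were then extracted with 2 volumes of chloroform/methanol 2:1 and lyophilized.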

[4] = tested on: RBL-2H3; assay: Inhibition of [14C]anandamide uptake in rat RBL-2H3 cells preincubated 10 mins before addition of [14C]anandamide; assay type: functional, cell-based; parameters: inhibition (INH): concentration or dose not given beside the values; conditions: for IC50: Rattus norvegicus, RBL-2H3
In short: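 Intact RBL-2H3 cells were pre-exposed to inhibitor at varying concentrations for 10 min, then given [14C]anandamide (10,000 cpm) for 90 s at 37 °C. Uptake was taken as the residual label in the medium after CHCl3/CH3OH 2:1 extraction, read by scintillation counting of the organic phase. Non-specific binding was defined with excess unlabelled anandamide. IC50 was calculated from the inhibition data.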

[5] = target: T3, Fatty-acid amide hydrolase 1 (Rattus norvegicus) (UniProt P97612); assay: Inhibition of FAAH mediated [14C]anandamide hydrolysis in rat RBL-2H3 cells at 0.1 uM after 30 mins
T3 sequence (whole entry): T1 sequence (P97612 whole entry)

[6] = target: T3, Fatty-acid amide hydrolase 1 (Rattus norvegicus); assay: Inhibition of FAAH mediated [14C]anandamide hydrolysis in rat RBL-2H3 cells at 1 uM after 30 mins
[7] = tested on: RBL-2H3; assay: Inhibition of [14C]anandamide uptake in rat RBL-2H3 cells at 1 uM preincubated 10 mins before addition of [14C]anandamide; assay type: functional
In short: (§1)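 RBL-2H3 cells were given inhibitor at 0.1 or 1 µM for 10 min, then [14C]anandamide (10,000 cpm) for 90 s at 37 °C. Uptake was read as residual medium label in the organic extract, and [14C]ethanolamine was counted in the aqueous phase in the same experiment. Results are % inhibition of uptake, N=4.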

[8] = tested on: RBL-2H3; assay: Inhibition of [14C]anandamide uptake in rat RBL-2H3 cells at 0.1 uM preincubated 10 mins before addition of [14C]anandamide; assay type: functional; in short: as §1
[9] = tested on: Monocyte; assay: Inhibition of anandamide uptake in human monocytes; assay type: functional, cell-based

CN(C)C(=O)n1nnc(CCCc2ccccc2)n1
IC50 [1]: 3.2 nM | IC50 [2]: 500 nM | IC50 [3]: 110 nM | inhibition (INH) [4]: 16% | IC50 [4]: > 10000 nM

CN(C)C(=O)n1nnnc1Cc1ccc(-c2ccccc2)cc1
inhibition [5]: 41.1% | inhibition [6]: 36.7% | IC50 [1]: 2.1 nM | IC50 [2]: > 10000 nM | IC50 [3]: 8100 nM | inhibition at 1 µM [7]: 74.2% | IC50 [4]: 15 nM | inhibition at 0.1 µM [8]: 66.5%

CN(C)C(=O)n1nnnc1CNC(=O)CCCCCCCc1ccccc1
IC50 [1]: 10 nM | IC50 [2]: 570 nM | IC50 [3]: 40 nM | inhibition (INH) [4]: 37.5% | IC50 [4]: > 10000 nM

C=CCOc1ccc(CN(C/C=C/c2ccccc2)CCCC)cc1
IC50 [9]: 90 nM

CN(C)C(=O)n1nnc(CNC(=O)CCCCCCc2ccccc2)n1
IC50 [1]: 2.1 nM | IC50 [2]: 10000 nM | IC50 [3]: > 10000 nM | inhibition (INH) [4]: 30% | IC50 [4]: > 10000 nM

CN(C)C(=O)n1nnc(CNC(=O)CCCCCCCc2ccccc2)n1
IC50 [1]: 3.2 nM | IC50 [2]: 10000 nM | IC50 [3]: 10000 nM | inhibition (INH) [4]: 18.8% | IC50 [4]: > 10000 nM

CN(C)C(=O)n1nnc(Cc2ccc(-c3ccccc3)cc2)n1
IC50 [1]: 33 nM | IC50 [2]: 510 nM | IC50 [3]: 20 nM | IC50 [4]: 998 nM

CN(C)C(=O)n1nnc(CNC(=O)c2ccc(N=[N+]=[N-])c(I)c2)n1
IC50 [1]: 25 nM | IC50 [2]: 4400 nM | IC50 [3]: > 10000 nM | inhibition (INH) [4]: 9% | IC50 [4]: > 1000 nM

CN(C)C(=O)n1nnnc1CCCc1ccccc1
IC50 [1]: 2.7 nM | IC50 [2]: 10000 nM | IC50 [3]: 10000 nM | inhibition (INH) [4]: 18% | IC50 [4]: > 10000 nM

CN(C)C(=O)n1nnc(CNC(=O)c2cccc(-c3ccccc3)c2)n1
IC50 [1]: 23 nM | IC50 [2]: > 10000 nM | IC50 [3]: 10000 nM | inhibition (INH) [4]: 23% | IC50 [4]: > 10000 nM

CN(C)C(=O)n1nnc(CNC(=O)c2ccc(-c3ccccc3)cc2)n1
IC50 [1]: 6 nM | IC50 [2]: > 10000 nM | IC50 [3]: > 10000 nM | IC50 [4]: 985 nM

CN(C)C(=O)n1nnnc1CNC(=O)c1cccc(-c2ccccc2)c1
IC50 [1]: 32 nM | IC50 [2]: 340 nM | IC50 [3]: 850 nM | IC50 [4]: 90 nM

CN(C)C(=O)n1nnnc1CNC(=O)c1ccc(N=[N+]=[N-])c(I)c1
IC50 [1]: 23 nM | IC50 [2]: 130 nM | IC50 [3]: 350 nM | inhibition (INH) [4]: 32.4% | IC50 [4]: > 1000 nM

CN(C)C(=O)n1nnnc1CNC(=O)CCCCCCc1ccccc1
IC50 [1]: 3.7 nM | IC50 [2]: 200 nM | IC50 [3]: 20 nM | IC50 [4]: 851 nM

CN(C)C(=O)n1nnnc1CCc1ccccc1
IC50 [1]: 5.4 nM | IC50 [2]: 10000 nM | IC50 [3]: 10000 nM | inhibition (INH) [4]: 15.8% | IC50 [4]: > 10000 nM

CN(C)C(=O)n1nnc(CCc2ccccc2)n1
IC50 [1]: 3.5 nM | IC50 [2]: 600 nM | IC50 [3]: 480 nM | inhibition (INH) [4]: 10.9% | IC50 [4]: > 10000 nM
